Experimental data from ChEMBL document CHEMBL4689842, “EUbOPEN Chemogenomics Library wave 1” (2021).

Tested on: Fibroblast
Assay: Multiplex assay against human fibroblast
Type: toxicity, cell-based
Outline: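 With compound added, live cells were imaged on a CQ1 microscope at 37°C and 5% CO2; staining with Hoechst33342, BioTracker Green Microtubule Cytoskeleton Dye, MitoTracker Red and Annexin V Alexa Fluor 680 had been done at seeding. The CellPathfinder machine-learning gating scheme split cells into Hoechst high-intensity objects or normal cells, normal cells into healthy, pyknosed or fragmented nuclei, and pyknosed cells into mitotic or apoptotic. The tubulin, mitochondrial-mass and membrane-permeability phenotypes are per cents of healthy-nucleus cells.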

[1] = 12 h, 1 µM, compound concentration 1 uM, replicate 1
[2] = 12 h, 1 µM, compound concentration 1 uM, replicate 2
[3] = 12 h, 10 µM, compound concentration 10 uM, replicate 1
[4] = 12 h, 10 µM, compound concentration 10 uM, replicate 2
[5] = 24 h, 1 µM, compound concentration 1 uM, replicate 1
[6] = 24 h, 1 µM, compound concentration 1 uM, replicate 2
[7] = 24 h, 10 µM, compound concentration 10 uM, replicate 1
[8] = 24 h, 10 µM, compound concentration 10 uM, replicate 2
[9] = 48 h, 1 µM, compound concentration 1 uM, replicate 1
[10] = 48 h, 1 µM, compound concentration 1 uM, replicate 2
[11] = 48 h, 10 µM, compound concentration 10 uM, replicate 1
[12] = 48 h, 10 µM, compound concentration 10 uM, replicate 2

CC(C)N1CCC(C)(C)c2cc(C#Cc3ccc(C(=O)O)cc3)ccc21
Population Apoptotic (%) [1]: 89%
Population Fragmented Nuclei (%) [1]: 42%
Population Healthy Nuclei (%) [1]: 41%
Population Hoechst High Intensity Objects (%) [1]: 41%
Population Membrane Permeable-Phenotype (%) [1]: 30%
Population Mitochondria Different-Phenotype (%) [1]: 6%
Population Mitotic Cells (%) [1]: 10%
Population Normal (%) [1]: 58%
Population Pyknosed Nuclei (%) [1]: 15%
Population Tubulin-Different-Phenotype (%) [1]: 46%
Total Cell Count [1]: 207
Population Apoptotic (%) [2]: 20%
Population Fragmented Nuclei (%) [2]: 16%
Population Healthy Nuclei (%) [2]: 75%
Population Hoechst High Intensity Objects (%) [2]: 13%
Population Membrane Permeable-Phenotype (%) [2]: 6%
Population Mitochondria Different-Phenotype (%) [2]: 15%
Population Mitotic Cells (%) [2]: 80%
Population Normal (%) [2]: 86%
Population Pyknosed Nuclei (%) [2]: 8%
Population Tubulin-Different-Phenotype (%) [2]: 20%
Total Cell Count [2]: 69
Population Apoptotic (%) [3]: 75%
Population Fragmented Nuclei (%) [3]: 89%
Population Healthy Nuclei (%) [3]: 6%
Population Hoechst High Intensity Objects (%) [3]: 76%
Population Membrane Permeable-Phenotype (%) [3]: 14%
Population Mitochondria Different-Phenotype (%) [3]: 0%
Population Mitotic Cells (%) [3]: 25%
Population Normal (%) [3]: 23%
Population Pyknosed Nuclei (%) [3]: 3%
Population Tubulin-Different-Phenotype (%) [3]: 7%
Total Cell Count [3]: 898
Population Apoptotic (%) [4]: 0%
Population Fragmented Nuclei (%) [4]: 55%
Population Healthy Nuclei (%) [4]: 44%
Population Hoechst High Intensity Objects (%) [4]: 71%
Population Membrane Permeable-Phenotype (%) [4]: 4%
Population Mitochondria Different-Phenotype (%) [4]: 14%
Population Mitotic Cells (%) [4]: 0%
Population Normal (%) [4]: 28%
Population Pyknosed Nuclei (%) [4]: 0%
Population Tubulin-Different-Phenotype (%) [4]: 28%
Total Cell Count [4]: 327
Population Apoptotic (%) [5]: 85%
Population Fragmented Nuclei (%) [5]: 39%
Population Healthy Nuclei (%) [5]: 48%
Population Hoechst High Intensity Objects (%) [5]: 41%
Population Membrane Permeable-Phenotype (%) [5]: 29%
Population Mitochondria Different-Phenotype (%) [5]: 1%
Population Mitotic Cells (%) [5]: 14%
Population Normal (%) [5]: 58%
Population Pyknosed Nuclei (%) [5]: 11%
Population Tubulin-Different-Phenotype (%) [5]: 38%
Total Cell Count [5]: 202
Population Apoptotic (%) [6]: 50%
Population Fragmented Nuclei (%) [6]: 18%
Population Healthy Nuclei (%) [6]: 76%
Population Hoechst High Intensity Objects (%) [6]: 4%
Population Membrane Permeable-Phenotype (%) [6]: 3%
Population Mitochondria Different-Phenotype (%) [6]: 10%
Population Mitotic Cells (%) [6]: 50%
Population Normal (%) [6]: 95%
Population Pyknosed Nuclei (%) [6]: 5%
Population Tubulin-Different-Phenotype (%) [6]: 18%
Total Cell Count [6]: 81
Population Apoptotic (%) [7]: 72%
Population Fragmented Nuclei (%) [7]: 86%
Population Healthy Nuclei (%) [7]: 7%
Population Hoechst High Intensity Objects (%) [7]: 78%
Population Membrane Permeable-Phenotype (%) [7]: 33%
Population Mitochondria Different-Phenotype (%) [7]: 0%
Population Mitotic Cells (%) [7]: 27%
Population Normal (%) [7]: 21%
Population Pyknosed Nuclei (%) [7]: 5%
Population Tubulin-Different-Phenotype (%) [7]: 20%
Total Cell Count [7]: 921
Population Apoptotic (%) [8]: 100%
Population Fragmented Nuclei (%) [8]: 49%
Population Healthy Nuclei (%) [8]: 47%
Population Hoechst High Intensity Objects (%) [8]: 66%
Population Membrane Permeable-Phenotype (%) [8]: 3%
Population Mitochondria Different-Phenotype (%) [8]: 3%
Population Mitotic Cells (%) [8]: 0%
Population Normal (%) [8]: 33%
Population Pyknosed Nuclei (%) [8]: 2%
Population Tubulin-Different-Phenotype (%) [8]: 26%
Total Cell Count [8]: 352
Population Apoptotic (%) [9]: 57%
Population Fragmented Nuclei (%) [9]: 47%
Population Healthy Nuclei (%) [9]: 45%
Population Hoechst High Intensity Objects (%) [9]: 45%
Population Membrane Permeable-Phenotype (%) [9]: 29%
Population Mitochondria Different-Phenotype (%) [9]: 0%
Population Mitotic Cells (%) [9]: 42%
Population Normal (%) [9]: 54%
Population Pyknosed Nuclei (%) [9]: 6%
Population Tubulin-Different-Phenotype (%) [9]: 29%
Total Cell Count [9]: 202
Population Apoptotic (%) [10]: 0%
Population Fragmented Nuclei (%) [10]: 57%
Population Healthy Nuclei (%) [10]: 42%
Population Hoechst High Intensity Objects (%) [10]: 35%
Population Membrane Permeable-Phenotype (%) [10]: 14%
Population Mitochondria Different-Phenotype (%) [10]: 5%
Population Mitotic Cells (%) [10]: 100%
Population Normal (%) [10]: 64%
Population Pyknosed Nuclei (%) [10]: 0%
Population Tubulin-Different-Phenotype (%) [10]: 25%
Total Cell Count [10]: 198
Population Apoptotic (%) [11]: 60%
Population Fragmented Nuclei (%) [11]: 90%
Population Healthy Nuclei (%) [11]: 6%
Population Hoechst High Intensity Objects (%) [11]: 77%
Population Membrane Permeable-Phenotype (%) [11]: 25%
Population Mitochondria Different-Phenotype (%) [11]: 0%
Population Mitotic Cells (%) [11]: 40%
Population Normal (%) [11]: 22%
Population Pyknosed Nuclei (%) [11]: 2%
Population Tubulin-Different-Phenotype (%) [11]: 18%
Total Cell Count [11]: 1050
Population Apoptotic (%) [12]: 0%
Population Fragmented Nuclei (%) [12]: 93%
Population Hoechst High Intensity Objects (%) [12]: 84%
Population Membrane Permeable-Phenotype (%) [12]: 20%
Population Mitochondria Different-Phenotype (%) [12]: 10%
Population Mitotic Cells (%) [12]: 0%
Population Normal (%) [12]: 15%
Population Pyknosed Nuclei (%) [12]: 0%
Population Tubulin-Different-Phenotype (%) [12]: 10%
Total Cell Count [12]: 961

Cc1cn(-c2cc(NC(=O)c3ccc4c(c3)CN(c3cncnc3)C[C@@H]4C)cc(C(F)(F)F)c2)cn1
Population Apoptotic (%) [1]: 81%
Population Fragmented Nuclei (%) [1]: 31%
Population Healthy Nuclei (%) [1]: 50%
Population Hoechst High Intensity Objects (%) [1]: 15%
Population Membrane Permeable-Phenotype (%) [1]: 7%
Population Mitochondria Different-Phenotype (%) [1]: 4%
Population Mitotic Cells (%) [1]: 18%
Population Normal (%) [1]: 84%
Population Pyknosed Nuclei (%) [1]: 17%
Population Tubulin-Different-Phenotype (%) [1]: 9%
Total Cell Count [1]: 147
Population Apoptotic (%) [2]: 42%
Population Fragmented Nuclei (%) [2]: 58%
Population Healthy Nuclei (%) [2]: 31%
Population Hoechst High Intensity Objects (%) [2]: 30%
Population Membrane Permeable-Phenotype (%) [2]: 0%
Population Mitochondria Different-Phenotype (%) [2]: 9%
Population Mitotic Cells (%) [2]: 57%
Population Normal (%) [2]: 70%
Population Pyknosed Nuclei (%) [2]: 10%
Population Tubulin-Different-Phenotype (%) [2]: 22%
Total Cell Count [2]: 100
Population Apoptotic (%) [3]: 71%
Population Fragmented Nuclei (%) [3]: 33%
Population Healthy Nuclei (%) [3]: 49%
Population Hoechst High Intensity Objects (%) [3]: 13%
Population Mitochondria Different-Phenotype (%) [3]: 5%
Population Mitotic Cells (%) [3]: 28%
Population Normal (%) [3]: 86%
Population Pyknosed Nuclei (%) [3]: 17%
Population Tubulin-Different-Phenotype (%) [3]: 23%
Total Cell Count [3]: 141
Population Apoptotic (%) [4]: 75%
Population Fragmented Nuclei (%) [4]: 67%
Population Healthy Nuclei (%) [4]: 18%
Population Hoechst High Intensity Objects (%) [4]: 36%
Population Membrane Permeable-Phenotype (%) [4]: 10%
Population Mitochondria Different-Phenotype (%) [4]: 50%
Population Mitotic Cells (%) [4]: 25%
Population Normal (%) [4]: 63%
Population Pyknosed Nuclei (%) [4]: 14%
Population Tubulin-Different-Phenotype (%) [4]: 40%
Total Cell Count [4]: 87
Population Apoptotic (%) [5]: 92%
Population Fragmented Nuclei (%) [5]: 35%
Population Healthy Nuclei (%) [5]: 45%
Population Hoechst High Intensity Objects (%) [5]: 19%
Population Membrane Permeable-Phenotype (%) [5]: 11%
Population Mitochondria Different-Phenotype (%) [5]: 1%
Population Mitotic Cells (%) [5]: 7%
Population Normal (%) [5]: 80%
Population Pyknosed Nuclei (%) [5]: 19%
Population Tubulin-Different-Phenotype (%) [5]: 7%
Total Cell Count [5]: 172
Population Apoptotic (%) [6]: 42%
Population Fragmented Nuclei (%) [6]: 51%
Population Healthy Nuclei (%) [6]: 37%
Population Hoechst High Intensity Objects (%) [6]: 28%
Population Membrane Permeable-Phenotype (%) [6]: 13%
Population Mitochondria Different-Phenotype (%) [6]: 8%
Population Mitotic Cells (%) [6]: 57%
Population Normal (%) [6]: 71%
Population Pyknosed Nuclei (%) [6]: 11%
Population Tubulin-Different-Phenotype (%) [6]: 17%
Total Cell Count [6]: 87
Population Apoptotic (%) [7]: 66%
Population Fragmented Nuclei (%) [7]: 36%
Population Healthy Nuclei (%) [7]: 48%
Population Hoechst High Intensity Objects (%) [7]: 16%
Population Membrane Permeable-Phenotype (%) [7]: 3%
Population Mitochondria Different-Phenotype (%) [7]: 10%
Population Mitotic Cells (%) [7]: 33%
Population Normal (%) [7]: 83%
Population Pyknosed Nuclei (%) [7]: 15%
Population Tubulin-Different-Phenotype (%) [7]: 26%
Total Cell Count [7]: 161
Population Apoptotic (%) [8]: 57%
Population Fragmented Nuclei (%) [8]: 66%
Population Healthy Nuclei (%) [8]: 20%
Population Hoechst High Intensity Objects (%) [8]: 36%
Population Membrane Permeable-Phenotype (%) [8]: 9%
Population Mitochondria Different-Phenotype (%) [8]: 18%
Population Mitotic Cells (%) [8]: 42%
Population Normal (%) [8]: 63%
Population Pyknosed Nuclei (%) [8]: 12%
Population Tubulin-Different-Phenotype (%) [8]: 36%
Total Cell Count [8]: 85
